# In the library only some 3.4% were active in any assay of this set; here they are far more common.
# CHRM1 agonist = human M1 muscarinic receptor agonism | activation, % at 3 µM | CHO-K1 hM1, Fluo-8 calcium fluorescence, agonist mode; 0% DMSO, 100% acetylcholine EC100 | P11229 | AID 588814 | 0.33% of 360,000 active;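 active means activation above the run's mean compound activation plus 3 SD, cut at about 16% in these data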;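 further: peak over basal fluorescence ratio within a 140 s kinetic read after compound addition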
# CHRM1 PAM = positive allosteric modulators of human M1 muscarinic receptor. P11229. CHO-K1 hM1, Fluo-8 calcium fluorescence, ACh EC20; 0% = ACh EC20, 100% = maximal ACh. activation, % at 3 µM. 0.088% of 360,000 active. AID 588819; in the data active means activation above about 19%, passing the limit was not always enough
# CHRM1 antagonist = antagonists of human M1 muscarinic receptor; CHO-K1 hM1, Fluo-8 calcium fluorescence, ACh EC80 antagonist; inhibition, % at 3 µM; P11229; 1.3% of 360,000 active;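 active means percent inhibition above its own plate's cutoff, namely the mean of that plate's compound wells plus 3 SD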;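 further: peak over basal fluorescence ratio during 140 s after agonist addition; 0% = ACh EC80 plus DMSO and 100% = DMSO alone without agonist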
# TAAR1 antag = antagonists of human TAAR1; Q96RJ0; CHO RD-HGA16 TAAR1, Fluo-8 calcium fluorescence, antagonist; inhibition, % at 3 µM; 1.5% of 360,000 active; AID 624466;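 active means inhibition above a per-plate cutoff, the mean inhibition of test compounds on that plate plus 3 SD, cut at about 49% in these data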;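 further: 0% = DMSO plus EC80 beta-PEA response and 100% = DMSO alone without agonist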
# Target sequence (Q96RJ0 whole entry, looked up): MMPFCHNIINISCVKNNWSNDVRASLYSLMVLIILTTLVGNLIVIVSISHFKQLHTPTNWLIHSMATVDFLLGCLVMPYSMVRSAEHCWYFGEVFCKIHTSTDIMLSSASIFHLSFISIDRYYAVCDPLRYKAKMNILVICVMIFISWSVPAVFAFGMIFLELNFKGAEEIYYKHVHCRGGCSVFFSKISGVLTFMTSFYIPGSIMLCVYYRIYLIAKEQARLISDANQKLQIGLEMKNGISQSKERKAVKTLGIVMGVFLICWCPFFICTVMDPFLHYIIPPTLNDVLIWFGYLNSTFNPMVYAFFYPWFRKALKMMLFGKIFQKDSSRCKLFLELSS
#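 Test system: RD-HGA16 CHO cells with stable hTAAR1 and Gα16 / Probe or stimulus: EC80 β-phenethylamine stimulus / Times: seeding 17-24 h prior, 75-min 37 °C, 30-min RT dye loading / Detection: Fluo-8 calcium-sensitive fluorescence / Read-out basis: % inhibition scaled between DMSO and EC80 PEA controls / Repeats: singlicate, one well per test compound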
# TAAR1 ag = agonists of human TAAR1; Q96RJ0; AID 624467; activation, % at 3 µM; CHO RD-HGA16 TAAR1, Fluo-8 calcium fluorescence; vehicle wells 0%, saturating PEA agonist 100%; 0.99% of 360,000 active;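 active means activation above the mean activation of all test compounds in the run plus 3 SD, cut at about 38% in these data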
#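 System: CHO RD-HGA16 cells carrying human TAAR1 plus Gα16; Incubation: 17-24 h seeding, 75 min 37 °C dye, 30 min RT; Measured by: Fluo-8 fluorescence, 5 s baseline then 140 s kinetic read; Control set: DMSO and PEA EC100; Replication: single well for each compound.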
# TAAR1 nonsel count = nonselective antagonist in TAAR1 antagonist counter-screen. AID 651780. counterscreen cell line, calcium fluorescence, antagonist mode. 77% of 2,400 active. shares compounds with TAAR1 antag. inhibition, % at 3 µM; in the data active means inhibition above about 22%;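 further: CHO-Ga16 host cells stimulated with ATP at an EC80 level; 0% = agonist EC80 plus vehicle and 100% = vehicle without agonist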
# TAAR1 antag conf = confirmation of human TAAR1 antagonists. shares compounds with TAAR1 antag. TAAR1-expressing cells, fluorescence antagonist read-out. inhibition, % at 3 µM. 40% of 2,400 active. AID 651785; in the data active means inhibition above about 49%;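 further: CHO-Ga16 host cells challenged with agonist PEA near its EC80; 0% = agonist at EC80 plus vehicle and 100% = vehicle with no agonist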
# Ga16 ag counter = counter-screen for TAAR1 antagonists: nonselective Ga16 agonists | shares compounds with TAAR1 antag | Ga16-expressing cells, calcium fluorescence, agonist counterscreen | activation, % at 3 µM | 18% of 2,400 active; in the data active means activation above about 12%;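 further: 0% = vehicle wells and 100% = saturating stimulus response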
# TAAR1 ag count = activates human TAAR1 in antagonist counter-screen | shares compounds with TAAR1 antag | hTAAR1 cell line, fluorescence activation, agonist mode | activation, % at 3 µM | 2% of 2,400 active | AID 651955; in the data active means activation above about 37%;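 further: CHO cells stably expressing TAAR1 with calcium dye readout; 0% = DMSO vehicle and 100% = full agonist response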
# Numbers without * were called inactive; · = not tested or not shown.
SMILES,CHRM1 agonist,CHRM1 PAM,CHRM1 antagonist,TAAR1 antag,TAAR1 ag,TAAR1 nonsel count,TAAR1 antag conf,Ga16 ag counter,TAAR1 ag count
COc1ccc([C@H]2C[C@H](O)C[C@@H](CCn3cc(-c4ccccc4)nn3)O2)cc1,·,·,·,-7.2,4.2,·,·,·,·
O=C1N[C@H](Cc2ccccc2)COC(=O)[C@H](Cc2ccc(F)cc2)C/C=C\C[C@@H]1CC(=O)N(CCO)Cc1ccccc1,-1.8,-0.8,4.1,54.1*,34.6,32.0*,49.2*,12.3*,16.5
O=C1c2cccc(OCC(=O)N3CCCc4ccccc43)c2CCN1Cc1ccc(Br)cc1,-6.5,-10.3,26.2,70.7*,10.7,39.5*,51.2*,8.5,1.8
O=C(Nc1ccc(-c2nnc(-c3ccco3)o2)cc1)C(c1ccccc1)c1ccccc1,0.3,6.4,-6.3,73.9*,18.3,31.7*,43.0,6.1,2.5
COc1cccc(CC2(CO)CCN(Cc3ccc(NC(C)=O)cc3)CC2)c1,-5.5,-9.0,16.4,3.1,2.1,·,·,·,·
Cc1cc(/C=C(\C#N)C(=O)NCc2cccs2)c(C)n1-c1ccccc1F,-1.1,-10.4,7.8,68.5*,1.6,17.1,61.1*,2.4,3.9
COc1ccc(C(CNC(=O)COc2cc(C)ccc2Cl)N2CCCCC2)cc1 (stereo unspecified),-7.2,-6.7,1.9,0.9,-1.1,·,·,·,·
Cc1cccc(NC(=O)c2nc[nH]c2C(=O)NCCCCCNC(=O)OC(C)(C)C)c1,-2.6,9.6,-20.4,55.9*,14.6,19.3,37.8,5.2,12.3
O=S1(=O)N[C@@H](Cc2ccccc2)COc2cc(NCCCN3CCOCC3)ccc21,·,·,·,-13.6,5.0,·,·,·,·
Cc1ccc(C2c3[nH]c4ccccc4c3C[C@H]3C(=O)N(c4ccccc4C(=O)NCCCN4CCOCC4)C(=O)N23)cc1 (stereo partly specified),-3.4,-7.7,8.1,53.0*,9.8,25.8*,32.1,5.1,5.0
O=C(NCc1ccc(F)cc1)C(c1ccccc1)N(C(=O)c1csnn1)c1ccccc1 (stereo unspecified),-9.3,-20.5,29.0*,59.4*,20.9,29.3*,58.8*,18.8*,21.9
COc1ccc2nc(NC(=O)C3CCN(S(=O)(=O)c4cccc5nsnc45)CC3)sc2c1,2.7,-7.5,17.2,61.3*,21.9,34.0*,55.6*,11.4,11.1
Cc1ccc(O)c(NC(=O)c2ccc3c(c2)C(=O)N(Cc2cccnc2)C3=O)c1,8.3,0.8,29.8,76.8*,20.7,33.8*,59.2*,12.6*,13.7
CC1CCN(c2ccc(C(=O)Nc3ccc4c(c3)OCO4)cc2[N+](=O)[O-])CC1,-9.0,-11.1,2.6,51.4*,-0.5,28.6*,51.3*,1.8,2.9
NC(=O)c1nsc(C(=O)N(c2ccccc2)C(C(=O)NC2CCCCC2)c2ccc(O)cc2)c1N (stereo unspecified),1.3,3.3,7.0,63.7*,5.7,24.5*,40.4,5.9,8.0
CCCCCc1cc(=O)oc2c(C(CCN3CCCCC3)c3ccc(OC)cc3)c(OC)cc(OC)c12 (stereo unspecified),-2.3,4.7,0.4,6.6,30.1,·,·,·,·
CC(c1ccccc1)n1c(Br)nc2c1c(=O)[nH]c(=O)n2C (stereo unspecified),-2.1,1.7,-1.1,-2.0,3.9,·,·,·,·
COc1ccc(-c2csc(NC(=O)CSCc3c(C)noc3C)n2)cc1OC,1.0,-4.7,-12.6,37.3,12.4,·,·,·,·
COc1ccc(C(O)c2nc(-c3ccc(OC)c(OC)c3)cs2)cc1 (stereo unspecified),0.6,4.2,-15.8,-5.5,0.2,·,·,·,·
COC(=O)C1=C(C)N(C)C(=NCc2cccc(C(F)(F)F)c2)NC1c1ccccc1C(F)(F)F (stereo unspecified),·,·,·,26.3,10.7,·,·,·,·
CCN(CC)S(=O)(=O)c1ccc(NC(=O)c2cc(-c3ccccc3)nc3ccccc23)cc1,-7.1,1.9,5.2,54.4*,3.0,27.1*,35.3,7.7,-1.6
COC(=O)c1cc(=O)n(Cc2ccco2)c(=Nc2ccccc2)s1,·,·,·,-19.7,0.2,·,·,·,·
CCNC(=O)N1CCN(c2ccc(N3CCN(C(=O)NCC)[C@@H](C)C3)c(C)c2)[C@H](C)C1,·,·,·,-22.9,0.1,·,·,·,·
Cc1ccc(C2c3[nH]c4ccccc4c3C[C@H]3C(=O)N(c4ccccc4C(=O)NCCN4CCOCC4)C(=O)N23)cc1 (stereo partly specified),-1.4,-6.1,3.2,61.0*,10.3,26.7*,42.0,6.8,9.1
Cc1ccc2[nH]c3c(c2c1)CNCC3,-4.1,12.6,-15.2,7.5,27.6,·,·,·,·
SMILES,CHRM1 agonist,CHRM1 PAM,CHRM1 antagonist,TAAR1 antag,TAAR1 ag,TAAR1 nonsel count,TAAR1 antag conf,Ga16 ag counter,TAAR1 ag count
COCCN1C(=O)[C@H]2C[C@@]13O[C@H](c1ccccn1)N=C3CC1c3ccccc3C[C@@]12C (stereo partly specified),·,·,·,-16.0,0.7,·,·,·,·
CC(C)(C)c1ccc(C#C[C@@H]2C=C[C@@H](O)[C@@H](COC(=O)NCc3ccccc3)O2)cc1,·,·,·,-15.6,0.9,·,·,·,·
COc1ccc(-c2nc(NCCN(C)C)nc3ccsc23)c(C)c1,-9.2,-19.2,14.7,-6.2,-0.2,·,·,·,·
O=C(CNC(=O)c1[nH]cnc1C(=O)NC(c1ccccc1)c1ccccc1)OCc1ccccc1,-1.4,-15.2,21.2,67.8*,10.2,25.8*,42.1,3.5,1.0
CCCCN(C)C(=O)C(Cc1ccccc1)NS(=O)(=O)c1ccc2c(c1)c(=O)n(C)c(=O)n2C (stereo unspecified),-3.5,-8.7,13.8,66.7*,21.9,30.7*,46.0,10.8,13.3
Cc1nc(C(=O)N2CCCC(C(=O)c3cccc(OC(C)C)c3)C2)cs1 (stereo unspecified),-0.4,5.8,-4.2,-4.4,2.9,·,·,·,·
CC(C)(C)OC(=O)CNC(=O)c1nc[nH]c1C(=O)NCc1ccc(CNC(=O)OC(C)(C)C)cc1,-1.8,-24.5,34.2*,70.5*,17.9,40.5*,53.8*,15.6*,17.2
Cc1nn(Cc2c(F)c(F)c(F)c(F)c2F)c(C)c1NC(=O)c1ccc(COc2ccccc2Cl)cc1,-1.6,4.1,0.6,·,·,13.8,·,4.8,·
CNc1nc(NCc2ccccc2)c2ccccc2n1,-6.7,4.0,-8.5,5.3,25.2,·,·,·,·
CC(C)(C)OC(=O)CNC(=O)c1[nH]cnc1C(=O)NCC(=O)OCc1ccccc1,-2.3,-15.7,35.0*,69.5*,19.0,31.4*,56.1*,11.2,14.2
CCN1C(=O)[C@H]2[C@@H](c3ccc(C)cc3)N[C@]3(CCCN(Cc4ccc(F)cc4)C3=O)[C@H]2C1=O,-4.9,-0.9,-9.0,7.9,-1.1,·,·,·,·
